{
  "source": "paper PMC11613190",
  "about": "(iScience, 2024)",
  "key": {"[1]": {"tested_on": "CF HBE cells cultured at ALI", "assay": "Total nitrate/nitrite release, fluorometric assay, CF HBE ALI cultures", "type": "cell-based, human", "settings": "for Effect on AIP-1 stimulated nitrate release: inhibitor 10 μM with AIP-1 50 μM; for Effect on nitrate release evoked by C12: inhibitor 10 μM with C12 100 μM", "summary_of_the_method": "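Primary CF human bronchial epithelial cells, carrying scrambled shRNA or T2R14 knockdown, were seeded on collagen-coated Transwells at 500,000 cells/well and grown at air-liquid interface to day 30. The apical surface was exposed for 18 h to C12 (100 µM) or AIP-1 (50 µM), with or without gallein or U73122 (10 μM each). Apical secretions were mixed with reductase cofactor for 30 min at room temperature, then total nitrate/nitrite was read fluorometrically.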"}, "[2]": {"tested_on": "NuLi-1 and CuFi-1 cells", "assay": "cAMP response to CFTR corrector in airway epithelial cell lines", "type": "cell-based, human", "settings": "5 µM for 24 h"}, "[3]": {"biological_target": "T1, T2R14 (Homo sapiens, UniProt Q9NYV8)", "T1 sequence (Q9NYV8 1-317)": "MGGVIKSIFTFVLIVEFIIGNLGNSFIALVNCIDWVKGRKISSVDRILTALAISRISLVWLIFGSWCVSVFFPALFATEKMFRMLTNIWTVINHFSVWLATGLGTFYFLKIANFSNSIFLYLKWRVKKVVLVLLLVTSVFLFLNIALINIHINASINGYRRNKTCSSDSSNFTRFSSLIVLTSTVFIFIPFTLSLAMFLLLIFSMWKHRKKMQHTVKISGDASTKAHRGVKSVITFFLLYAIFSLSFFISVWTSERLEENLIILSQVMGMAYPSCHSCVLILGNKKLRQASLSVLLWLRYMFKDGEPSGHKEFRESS", "assay": "Intracellular calcium mobilization in human bronchial epithelial", "type": "cell-based"}, "[4]": {"biological_target": "T1, T2R14", "assay": "Intracellular calcium mobilization in HEK293T cells overexpressing T2R14", "type": "cell-based", "settings": "for Intracellular calcium mobilization: HEK293T cells overexpressing T2R14, concentration series", "summary_of_the_method": "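HEK293T cells overexpressing T2R14 were loaded for agonist-induced intracellular calcium mobilization. They were treated with increasing concentrations of the bacterial quorum-sensing molecule 3-oxo-C12-AHL (4.5–300 μM), tyrosol (15–1000 μM) or farnesol (7.5–500 μM).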"}, "[5]": {"settings": "EC50, intracellular calcium mobilization, both BCF and BD cells"}},
  "data": [
    {"smiles": "O=C1OC2(c3ccccc31)c1ccc(O)c(O)c1Oc1c2ccc(O)c1O", "note": "[Gallein]", "values": [
      {"measurement": "Effect on AIP-1 stimulated nitrate release", "setting": "[1]", "result": "without altering the AIP-1 stimulated release significantly"},
      {"measurement": "Effect on nitrate release evoked by C12", "setting": "[1]", "result": "reduced the nitrate release evoked by C12"}
    ]},
    {"smiles": "Cc1ccc(NC(=O)C2(c3ccc4c(c3)OC(F)(F)O4)CC2)nc1-c1cccc(C(=O)O)c1", "note": "[VX-809, lumacaftor]", "values": [
      {"measurement": "cAMP levels in response to forskolin", "setting": "[2]; CuFi-1 cells", "result": "significant increase in cAMP levels"},
      {"measurement": "cAMP levels in response to forskolin", "setting": "[2]; NuLi cells", "result": "No significant change"}
    ]},
    {"smiles": "CCCCCCCCCC(=O)CC(=O)N[C@H]1CCOC1=O", "note": "[C12, 3-oxo-12-AHL]", "values": [
      {"measurement": "EC50", "setting": "[3]; read-out: EC50, intracellular calcium mobilization, both BCF and BD cells", "result": "~100", "unit": "µM"},
      {"measurement": "Intracellular calcium mobilization", "setting": "[4]", "result": "concentration dependent increase in intracellular calcium mobilization"},
      {"measurement": "EC50", "setting": "[4]; read-out: EC50, intracellular calcium mobilization, HEK 293T cells overexpressing T2R14", "result": "~60", "unit": "µM"},
      {"measurement": "Total nitrate release vs untreated controls", "setting": "[1]; apical exposure 18 h, C12 100 μM, AIP-1 50 μM", "result": "significant elevation of total nitrate release"}
    ]},
    {"smiles": "OCCc1ccc(O)cc1", "note": "[tyrosol]", "values": [
      {"measurement": "EC50", "setting": "[3]; [5]", "result": "~100", "unit": "µM"},
      {"measurement": "Intracellular calcium mobilization", "setting": "[4]", "result": "concentration dependent increase in intracellular calcium mobilization"}
    ]},
    {"smiles": "COc1ccc2c(c1)CC[C@@H]1[C@@H]2CC[C@]2(C)[C@@H](NCCCCCCN3C(=O)C=CC3=O)CC[C@@H]12", "note": "[U73122]", "values": [
      {"measurement": "Effect on AIP-1 stimulated nitrate release", "setting": "[1]", "result": "without altering the AIP-1 stimulated release significantly"},
      {"measurement": "Effect on nitrate release evoked by C12", "setting": "[1]", "result": "reduced the nitrate release evoked by C12"}
    ]},
    {"smiles": "CC(C)=CCC/C(C)=C/CC/C(C)=C/CO", "note": "[farnesol]", "values": [
      {"measurement": "EC50", "setting": "[3]; [5]", "result": "~120", "unit": "µM"},
      {"measurement": "Intracellular calcium mobilization", "setting": "[4]", "result": "concentration dependent increase in intracellular calcium mobilization"}
    ]},
    {"smiles": "CN(C)CCOC(c1ccccc1)c1ccccc1", "note": "[DPH, diphenhydramine]", "values": [
      {"measurement": "EC50", "setting": "[3]; EC50, Ca2+ mobilization, all the cell types investigated (NuLi-1, CuFi-1, BD, BCF)", "result": "~500", "unit": "µM"}
    ]}
  ]
}
